Results published in ChEMBL document CHEMBL2062387, “Blockade of STAT3 activation by sorafenib derivatives through enhancing SHP-1 phosphatase activity” (Eur J Med Chem, 2012).
Active and inactive are the calls of the source. No cut-off for these calls is given here.

Key:
[1] = target: Tyrosine-protein phosphatase non-receptor type 6 (Homo sapiens) (UniProt P29350); assay: Induction of SHP1 activation in IL-6-stimulated human PLC5 cells assessed as reduction of p-STAT3 at 10 uM after 24 hrs by ELISA; type: cell-based
How it was run: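 PLC5 cells were pre-stimulated with IL-6 at 25 ng/mL for 30 min, then treated with 10 µM compound for 24 h. Phospho-STAT3 was measured by ELISA against a DMSO control. Mean ± SD, N = 3.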

[2] = Growth inhibition of human PLC5 cells after 24 hrs by MTT assay; type: functional, cell-based; conditions: PLC5, 24 h
How it was run: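 PLC5 cells were grown in DMEM with 10% FBS, penicillin, streptomycin and amphotericin B at 37 °C in 5% CO2. Cells were seeded in 96-well plates for 24 h, then exposed to agents in DMSO (0.1% final) in DMEM for 24 h; range 0.1–15 µM. MTT at 0.5 mg/mL was added for 2 h and absorbance read at 570 nm. Six replicates; IC50 derived.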

Mus musculus [3] = assay: Induction of SHP1 activity in tumor of athymic NCr mouse xenografted with PLC5 cells at 10 mg/kg, po once daily for 3 weeks; type: functional, organism-based; parameters: dose 10 mg/kg
How it was run: (§1)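 Tumors came from PLC5 xenografts in nude mice dosed at 10 mg/kg/day p.o. for three weeks, with vehicle Cremophor EL/ethanol (50:50). Tumor extracts were assayed for p-STAT3 by western blot and for SHP-1 phosphatase activity.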

[4] = target: Tyrosine-protein phosphatase non-receptor type 6 (Homo sapiens) (UniProt P29350); assay: Induction of SHP1 activation in human PLC5 cell lysate at 10 uM after 24 hrs; type: cell-based
How it was run: (§2)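 PLC5 cells were treated with compound for 24 h. SHP-1 was immunoprecipitated from lysates and its phosphatase activity measured with the EnzChek tyrosine phosphatase kit. Mean ± SD, N = 3.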

[5] = Ratio of SC-1 IC50 to compound IC50 for human PLC5 cells; type: functional
Mus musculus [6] = assay: Inhibition of STAT3 phosphorylation in tumor of athymic NCr mouse xenografted with PLC5 cells at 10 mg/kg, po once daily for 3 weeks by Western blot method; type: functional, organism-based; parameters: dose 10 mg/kg; how it was run: as §1
PLC5 = assay: Antitumor activity against PLC5 cells xenografted in athymic NCr mouse assessed as tumor growth inhibition at 10 mg/kg, po once daily for 3 weeks; type: functional, organism-based; parameters: dose 10 mg/kg
How it was run: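 Male NCr athymic nude mice, 5–7 weeks old, bearing PLC5 tumors. Dosing began when tumors reached 100 mm3: 10 mg/kg p.o. once daily for three weeks. Vehicle was Cremophor EL/95% ethanol (50:50), given to controls. Read-out was tumor growth.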

[7] = target: Tyrosine-protein phosphatase non-receptor type 6 (Homo sapiens) (UniProt P29350); assay: Induction of SHP1 activation in human PLC5 cells at 1 to 15 uM after 24 hrs; type: cell-based; how it was run: as §2
[8] = target: Tyrosine-protein phosphatase non-receptor type 6 (Homo sapiens) (UniProt P29350); assay: Induction of SHP1 activation in human PLC5 cells assessed as repression of survivin expression at 5 to 10 uM after 24 hrs by Western blot method; type: cell-based
How it was run: (§3)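 PLC5 cells were treated at 5 and 10 µM for 24 h in serum-free medium. Lysates were immunoblotted for p-STAT3 (Tyr705), STAT3, Mcl-1, cyclin D1, survivin, SOCS-1, SOCS-3 and PARP.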

[9] = target: Tyrosine-protein phosphatase non-receptor type 6 (Homo sapiens) (UniProt P29350); assay: Induction of SHP1 activation in human PLC5 cells assessed as repression of Mcl-1 expression at 5 to 10 uM after 24 hrs by Western blot method; type: cell-based; how it was run: as §3
[10] = target: Tyrosine-protein phosphatase non-receptor type 6 (Homo sapiens) (UniProt P29350); assay: Induction of SHP1 activation in human PLC5 cells assessed as reduction of p-STAT3 at 5 to 10 uM after 24 hrs by Western blot method; type: cell-based; how it was run: as §3
[11] = target: Tyrosine-protein phosphatase non-receptor type 6 (Homo sapiens) (UniProt P29350); assay: Induction of SHP1 activation in human PLC5 cells assessed as effect on SOCS-1 level at 5 to 10 uM after 24 hrs by Western blot method; type: cell-based; how it was run: as §3
[12] = target: Tyrosine-protein phosphatase non-receptor type 6 (Homo sapiens) (UniProt P29350); assay: Induction of SHP1 activation in human PLC5 cells assessed as repression of CCND1 expression at 5 to 10 uM after 24 hrs by Western blot method; type: cell-based; how it was run: as §3
[13] = target: Tyrosine-protein phosphatase non-receptor type 6 (Homo sapiens) (UniProt P29350); assay: Induction of SHP1 activation in human PLC5 cells assessed as effect on SOCS-3 level at 5 to 10 uM after 24 hrs by Western blot method; type: cell-based; how it was run: as §3
[14] = target: Tyrosine-protein phosphatase non-receptor type 6 (Homo sapiens) (UniProt P29350); assay: Induction of SHP1 activation in human PLC5 cell lysate after 24 hrs; type: cell-based; how it was run: as §2
[15] = target: Tyrosine-protein phosphatase non-receptor type 6 (Homo sapiens) (UniProt P29350); assay: Induction of SHP1 activation in human PLC5 cells assessed as PARP cleavage at 5 to 10 uM after 24 hrs by Western blot method; type: cell-based; how it was run: as §3

Chain of Tyrosine-protein phosphatase non-receptor type 6 (Homo sapiens) (P29350 whole entry): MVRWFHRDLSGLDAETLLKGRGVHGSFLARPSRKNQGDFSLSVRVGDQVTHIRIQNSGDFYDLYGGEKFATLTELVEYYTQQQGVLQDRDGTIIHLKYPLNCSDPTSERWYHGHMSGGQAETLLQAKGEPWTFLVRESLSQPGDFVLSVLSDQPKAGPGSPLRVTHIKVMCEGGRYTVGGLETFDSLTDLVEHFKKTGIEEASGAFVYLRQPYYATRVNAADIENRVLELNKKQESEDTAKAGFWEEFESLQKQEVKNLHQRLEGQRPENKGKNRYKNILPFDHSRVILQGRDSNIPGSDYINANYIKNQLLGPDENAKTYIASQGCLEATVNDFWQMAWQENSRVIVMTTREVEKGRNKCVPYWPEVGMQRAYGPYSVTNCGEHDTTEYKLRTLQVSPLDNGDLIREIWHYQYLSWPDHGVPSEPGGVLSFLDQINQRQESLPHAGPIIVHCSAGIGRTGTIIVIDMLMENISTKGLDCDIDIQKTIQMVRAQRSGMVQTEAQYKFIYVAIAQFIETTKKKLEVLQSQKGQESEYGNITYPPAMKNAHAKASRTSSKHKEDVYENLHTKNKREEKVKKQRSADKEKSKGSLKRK

| Structure (SMILES) | Activity [1] | IC50 [2] [µM] | further results |
| --- | --- | --- | --- |
| CNC(=O)c1cc(Oc2cccc(NS(=O)(=O)c3cccc(C(F)(F)F)c3)c2)ccn1 | Active | 8.4 |  |
| C[C@@H](NC(=O)Nc1ccc(Oc2ccc(C#N)cc2)cc1)c1cccc2ccccc12 | inactive | > 15 |  |
| CNC(=O)c1cc(Oc2cccc(NC(=O)Nc3cccc(F)c3)c2)ccn1 | inactive | > 15 |  |
| COc1ccc(CNC(=O)Nc2ccc(Oc3ccc(C#N)cc3)cc2)cc1OC | Active | 12.3 |  |
| N#Cc1ccc(Oc2cccc(NS(=O)(=O)c3cccc(C(F)(F)F)c3)c2)cc1 | Active | 2.2 |  |
| N#Cc1ccc(Oc2cccc(NC(=O)c3ccccc3)c2)cc1 | inactive | > 15 |  |
| N#Cc1ccc(Oc2ccc(CNC(=O)Nc3ccc(Cl)c(C(F)(F)F)c3)cc2)cc1 | Active | 2.1 | Activity (Mus musculus [3]): Active; Activity [4]: Active; Ratio IC50 [5]: 4; inhibition (Mus musculus [6]): Active; TGI (PLC5): Active |
| Nc1cc(Oc2cccc(NS(=O)(=O)c3cccc(C(F)(F)F)c3)c2)ccc1[N+](=O)[O-] | Active | 3.9 |  |
| Nc1ccc(Oc2cccc(NS(=O)(=O)c3cccc(C(F)(F)F)c3)c2)cc1N | inactive | > 15 |  |
| Nc1ccc(Oc2cccc(NCc3cccc(OC(F)(F)F)c3)c2)cc1N | inactive | > 15 |  |
| COc1ccc(CNC(=O)NCc2ccc(Oc3ccc(C#N)cc3)cc2)cc1OC | Active | 10.5 |  |
| O=c1[nH]c2ccc(Oc3cccc(NS(=O)(=O)c4cccc(C(F)(F)F)c4)c3)cc2[nH]1 | Active | 11.5 |  |
| CNC(=O)c1cc(Oc2cccc(NS(=O)(=O)c3ccccc3)c2)ccn1 | inactive | > 15 |  |
| N#Cc1ccc(Oc2cccc(NC(=O)Nc3cccc(F)c3)c2)cc1 | Active | 3.3 |  |
| O=c1[nH]c2ccc(Oc3cccc(NCc4cccc(OC(F)(F)F)c4)c3)cc2[nH]1 | Active | 10.2 |  |
| Cc1ccc(NC(=O)Nc2ccc(Cl)c(C(F)(F)F)c2)cc1Oc1ccc(C#N)cc1 | Active | 4.5 |  |
| N#Cc1ccc(Oc2cccc(NCc3cccc(OC(F)(F)F)c3)c2)cc1 | inactive | > 15 |  |
| N#Cc1ccc(Oc2cccc(NS(=O)(=O)c3ccccc3)c2)cc1 | inactive | > 15 |  |
| CNC(=O)c1cc(Oc2ccc(NC(=O)Nc3ccc(Cl)c(C(F)(F)F)c3)cc2)ccn1 |  |  | Activity [7]: Active |
| CNC(=O)c1cc(Oc2cccc(NCc3cccc(OC(F)(F)F)c3)c2)ccn1 | inactive | > 15 | Activity [8]: inactive; Activity [9]: inactive; Activity [10]: inactive; Activity [4]: inactive; Activity [11]: inactive; Activity [12]: inactive; Activity [13]: inactive |
| Nc1cc(Oc2cccc(NCc3cccc(OC(F)(F)F)c3)c2)ccc1[N+](=O)[O-] | Active | 8.3 |  |
| Nc1cc(Oc2cccc(NC(=O)Nc3ccc(Cl)c(C(F)(F)F)c3)c2)ccc1[N+](=O)[O-] | Active | 1.2 |  |
| N#Cc1ccc(Oc2ccc(CNC(=O)NCc3cccc(OC(F)(F)F)c3)cc2)cc1 | inactive | > 15 |  |
| CNC(=O)c1cc(Oc2cccc(NC(=O)c3ccccc3)c2)ccn1 | inactive | > 15 |  |
| N#Cc1ccc(Oc2cccc(NC(=O)Nc3ccc(Cl)c(C(F)(F)F)c3)c2)cc1 [SC-43] | Active | 0.5 | Activity [14]: Dose-dependent effect; Activity [8]: Active; Activity [15]: Active; Activity [9]: Active; Activity [10]: Active; Activity [4]: Active; Activity [11]: inactive; Activity [12]: Active; Activity [13]: inactive |
